What was measured:
[1] = tested on: Human immunodeficiency virus 1; assay: Concentration required for antiviral activity in PBMC (human peripheral blood mononuclear cells) infected with HIV-1 strain LAV; assay type: functional, organism-based
Outline: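 Human PBM cells infected with HIV-1 strain LAV. EC50 is the concentration giving 50% inhibition of virus production, measured as reverse transcriptase (RT) levels in culture supernatant. Values are the mean of triplicates, calculated by the median method.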

[2] = tested on: Human immunodeficiency virus 1; assay: Inhibition of cell growth against HIV-1 infected PBM (Human peripheral blood mononuclear) cells; assay type: functional, organism-based
Outline: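 Growth of human PBM cells measured in cytotoxicity assay; IC50 = concentration giving 50% inhibition of cell growth; mean of triplicate values, calculated by the median method.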

[3] = tested on: Vero; assay: Inhibition of cell growth in vero cells; assay type: functional, cell-based; settings: Chlorocebus sabaeus
Outline: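 Vero cell cytotoxicity assay; IC50 = concentration giving 50% inhibition of cell growth; mean of triplicate values, calculated by the median method.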

[4] = Human immunodeficiency virus 1, PBMC

Row | Compound | EC50 [1, 4] [µM] | IC50 [2] [µM] | IC50 [3] [µM] | EC50 ([1]; pbmc) [µM]
1 | Nc1nc(F)nc2c1ncn2[C@H]1CS[C@@H](CO)O1 | 2.8 | > 100 | 5.6 | –
2 | Nc1nc(=O)n([C@H]2CS[C@@H](CO)O2)cc1F | 0.38 | > 100 | > 100 | –
3 | Nc1ncnc2c1ncn2[C@H]1CS[C@@H](CO)O1 | 0.28 | > 100 | > 100 | –
4 | OC[C@H]1O[C@H](n2cnc3c(Cl)ncnc32)CS1 | 2.7 | > 100 | 86.1 | –
5 | CNc1ncnc2c1ncn2[C@H]1CS[C@@H](CO)O1 | 1.1 | > 100 | > 100 | –
6 | Nc1nc(Cl)c2ncn([C@H]3CS[C@@H](CO)O3)c2n1 (racemic) | 0.52 | > 100 | > 100 | –
7 | O=c1[nH]c(=O)n([C@@H]2CS[C@@H](CO)O2)cc1I | 112 | > 100 | > 100 | –
8 | Cc1cn([C@H]2CS[C@@H](CO)O2)c(=O)[nH]c1=O | 11.6 | > 100 | > 100 | –
9 | O=c1[nH]c(=O)n([C@H]2CS[C@@H](CO)O2)cc1Br | > 100 | > 100 | > 100 | –
10 | Cc1cn([C@@H]2CS[C@@H](CO)O2)c(=O)nc1N | > 100 | > 100 | > 100 | –
11 | Nc1nc(=O)n([C@@H]2CS[C@@H](CO)O2)cc1Br | > 100 | > 100 | > 100 | –
12 | Nc1nc(O)c2ncn([C@H]3CS[C@@H](CO)O3)c2n1 | 0.83 | > 100 | > 100 | –
13 | O=c1[nH]c(=O)n([C@H]2CS[C@@H](CO)O2)cc1Cl | 30.4 | > 100 | > 100 | –
14 | Nc1nc(Cl)c2ncn([C@@H]3CS[C@@H](CO)O3)c2n1 | 5.6 | > 100 | > 100 | –
15 | O=c1[nH]c(=O)n([C@@H]2CS[C@@H](CO)O2)cc1Br | > 100 | > 100 | > 100 | –
16 | Nc1ccn([C@@H]2CS[C@@H](CO)O2)c(=O)n1 | > 100 | > 100 | > 100 | –
17 | Nc1nc(F)nc2c1ncn2[C@@H]1CS[C@@H](CO)O1 | 61.9 | > 100 | 45.4 | –
18 | Nc1nc(=O)n([C@@H]2CS[C@@H](CO)O2)cc1I | 0.28 | > 100 | > 100 | –
19 | Nc1nc(=O)n([C@@H]2CS[C@@H](CO)O2)cc1Cl | > 100 | > 100 | 31.2 | –
20 | O=c1[nH]c(=O)n([C@H]2CS[C@@H](CO)O2)cc1I | 29.3 | > 100 | > 100 | –

Row | Compound | EC50 [1, 4] [µM] | IC50 [2] [µM] | IC50 [3] [µM] | EC50 ([1]; pbmc) [µM]
21 | Cc1cn([C@H]2C[C@H](N=[N+]=[N-])[C@@H](CO)O2)c(=O)[nH]c1=O [ZIDOVUDINE] | 0.004 | > 100 | > 100 | –
22 | Nc1nc(=O)n([C@@H]2CS[C@@H](CO)O2)cc1F | 77.5 | > 100 | > 100 | –
23 | O=c1[nH]c(=O)n([C@@H]2CS[C@@H](CO)O2)cc1Cl | > 100 | > 100 | > 100 | –
24 | Nc1nc2c(ncn2[C@H]2CO[C@@H](CO)O2)c(=O)[nH]1 | 0.03 | – | – | –
25 | Nc1ccn([C@@H]2CS[C@H](CO)O2)c(=O)n1 [LAMIVUDINE] | – | > 100 | > 100 | 0.0018
26 | Nc1nc(=O)n([C@H]2CS[C@@H](CO)O2)cc1Cl | 0.28 | > 100 | > 100 | –
27 | OC[C@H]1O[C@@H](n2cnc3c(O)ncnc32)CS1 | 0.05 | > 100 | > 100 | –
28 | Nc1nc(=O)n([C@H]2CS[C@@H](CO)O2)cc1I | 1.9 | > 100 | > 100 | –
29 | O=c1[nH]c(=O)n([C@H]2CS[C@@H](CO)O2)cc1F | 6.3 | > 100 | > 100 | –
30 | Cc1cn([C@@H]2CS[C@@H](CO)O2)c(=O)[nH]c1=O | > 100 | > 100 | > 100 | –
31 | CNc1ncnc2c1ncn2[C@@H]1CS[C@@H](CO)O1 | 11.7 | > 100 | > 100 | –
32 | OC[C@H]1O[C@H](n2cnc3c(O)ncnc32)CS1 | > 100 | > 100 | > 100 | –
33 | Nc1nc(O)c2ncn([C@@H]3CS[C@@H](CO)O3)c2n1 | 7.62 | > 100 | 63.6 | –
34 | Cc1cn([C@H]2CS[C@@H](CO)O2)c(=O)nc1N | 0.172 | > 100 | > 100 | –
35 | O=c1ccn([C@H]2CS[C@@H](CO)O2)c(=O)[nH]1 | 94.7 | > 100 | > 100 | –
36 | Nc1ncnc2c1ncn2[C@@H]1CS[C@@H](CO)O1 | 11.9 | > 100 | > 100 | –
37 | Nc1nc(=O)n([C@H]2CS[C@@H](CO)O2)cc1Br | 0.012 | > 100 | > 100 | –
38 | OC[C@H]1O[C@@H](n2cnc3c(Cl)ncnc32)CS1 | 0.48 | > 100 | 46.5 | –
39 | Nc1ccn([C@H]2CO[C@@H](CO)O2)c(=O)n1 | 0.016 | – | – | –

— ChEMBL document CHEMBL1126792, “Structure-activity relationships of beta-D-(2S,5R)- and alpha-D-(2S,5S)-1,3-oxathiolanyl nucleosides as potential anti-HIV agents” (J Med Chem, 1993)
